# Paper PMC7127161 (Bioorganic & Medicinal Chemistry, 2014)
# Experiments:
# HIV-1(IIIB) = assay: Anti-HIV-1 activity; format: cell-based; details: CEM cells, HIV-1 and HIV-2
# In short: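 CEM cells (~3 × 10^5 cells/mL) infected with HIV-1(IIIB) at 100 CCID50 per mL, with dilutions of test compound. Incubated 4–5 days at 37 °C in humidified, CO2-controlled air. Giant (syncytium) cell formation scored under the microscope. EC50 is the concentration that inhibits HIV-induced cytopathic effect by 50%.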
# Reverse transcriptase = assay: Activity against reverse transcriptase; format: biochemical; details: data not shown
# CEM cells = assay: Cytostatic properties in human T-lymphocyte; format: cell-based; details: concentration required to reduce CEM cell proliferation by 50%
# In short: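 Cytostatic assay: (5–7.5) × 104 CEM cells per well with test compound. Cells proliferate 72 h at 37 °C in humidified, CO2-controlled air, then are counted in a Coulter counter. The 50% value is the concentration that inhibits cell proliferation by 50%.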
# HSV-2 = assay: Antiviral activity against HSV-2 in HEL cell cultures; format: cell-based; details: at 100 μM
# [1] = system: respiratory syncytial virus (RSV); assay: Antiviral activity against RSV in HeLa cell cultures; format: cell-based; details: at 100 μM
# influenza virus B = format: cell-based
# vaccinia virus = format: cell-based
# feline corona virus = assay: Antiviral activity against feline corona virus in CrFK cell cultures; format: cell-based; details: at 100 μM
# feline herpesvirus = assay: Antiviral activity against feline herpesvirus in CrFK cell cultures; format: cell-based; details: at 100 μM
# HIV-1 (NL4.3) = assay: Anti-HIV-1 activity; format: cell-based; details: MT-4 cells
# [2] = system: vesicular stomatitis virus (VSV); format: cell-based
# influenza virus A (H3N2) = format: cell-based
# reovirus-1 = assay: Antiviral activity against reovirus-1 in Vero cell cultures; format: cell-based; details: at 100 μM
# Sindbis virus = assay: Antiviral activity against Sindbis virus in Vero cell cultures; format: cell-based; details: at 100 μM
# influenza virus A (H1N1) = format: cell-based
# [3] = system: herpes simplex virus type 1 (HSV-1); assay: Antiviral activity against HSV-1 in HEL cell cultures; format: cell-based; details: at 100 μM
# Punta Toro virus = assay: Antiviral activity against Punta Toro virus in Vero cell cultures; format: cell-based; details: at 100 μM
# parainfluenza virus-3 = assay: Antiviral activity against parainfluenza virus-3 in Vero cell cultures; format: cell-based; details: at 100 μM
# Coxsackie virus B4 = assay: Antiviral activity against Coxsackie virus B4 in HeLa cell cultures; format: cell-based; details: at 100 μM
compound,measurement,setting,value
"OC[C@H]1CC(O)C[C@@H]1O (stereo partly drawn) [Compound 14, (3S,4R)-3-hydroxy-4-hydroxymethyl cyclopentanol]",anti-HIV-1 or anti-HIV-2 activity (in words),HIV-1(IIIB),not active
"(1R,2S,3S)-3-(Benzyloxycarbonyl)-2-(benzyloxycarbonylmethyl)cyclopentanol [Compound 13]",activity against reverse transcriptase,Reverse transcriptase,inactive
same,CC50,CEM cells,94 ± 4.2 µM
"OC[C@H]1[C@H](O)CC[C@@H]1O [Compound 15, 2-hydroxymethyl-3-hydroxycyclopentanol]",activity against reverse transcriptase,Reverse transcriptase,inactive
same,activity against HSV-2,HSV-2,did not show any measurable activity
same,activity against respiratory syncytial virus (RSV),[1],did not show any measurable activity
same,activity against influenza virus B,influenza virus B,did not show any measurable activity
same,activity against vaccinia virus,vaccinia virus,did not show any measurable activity
same,activity against feline corona virus,feline corona virus,did not show any measurable activity
same,activity against feline herpesvirus,feline herpesvirus,did not show any measurable activity
same,antiviral activity against HIV-1 and HIV-2 in MT-4 cell cultures (in words),HIV-1 (NL4.3),confirmed at low micromolar concentrations
same,activity against vesicular stomatitis virus (VSV),[2],did not show any measurable activity
same,activity against influenza virus A (H3N2),influenza virus A (H3N2),did not show any measurable activity
same,activity against reovirus-1,reovirus-1,did not show any measurable activity
same,activity against Sindbis virus,Sindbis virus,did not show any measurable activity
same,activity against influenza virus A (H1N1),influenza virus A (H1N1),did not show any measurable activity
same,activity against herpes simplex virus type 1 (HSV-1),[3],did not show any measurable activity
same,activity against Punta Toro virus,Punta Toro virus,did not show any measurable activity
same,activity against parainfluenza virus-3,parainfluenza virus-3,did not show any measurable activity
same,activity against Coxsackie virus B4,Coxsackie virus B4,did not show any measurable activity
"(3S,4R)-3-(Benzyloxycarbonyl)-4-(benzyloxycarbonylmethyl)cyclopentenol [Compound 11]",CC50,CEM cells,110 ± 4.2 µM
same,anti-HIV-1 or anti-HIV-2 activity (in words),HIV-1(IIIB),not active
"C[C@H](NP(=O)(Oc1cccc2ccccc12)O[C@@H]1CC[C@H](O)[C@H]1CO)C(=O)OCC(C)(C)C (stereo partly drawn) [Compound 17a, (1R,2R,3S)-3-Hydroxy-2-(hydroxymethyl)cyclopentyl-1-O-naphthyl-(neopentyl-L-alaninyl)-phosphate]",antiviral activity against HIV-1 and HIV-2 in MT-4 cell cultures (in words),HIV-1 (NL4.3),devoid of any significant antiviral activity
"CCCCCOC(=O)[C@H](C)NP(=O)(Oc1ccccc1)O[C@@H]1CC[C@H](O)[C@H]1CO (stereo partly drawn) [Compound 17b, (1R,2R,3S)-3-Hydroxy-2-(hydroxymethyl)cyclopentyl-1-O-phenyl-(pentoxy-L-alaninyl)-phosphate]",antiviral activity against HIV-1 and HIV-2 in MT-4 cell cultures (in words),HIV-1 (NL4.3),devoid of any significant antiviral activity
